The text below walks through data of ChEMBL document CHEMBL3861986, “Synthesis and Enantiomeric Separation of a Novel Spiroketal Derivative: A Potent Human Telomerase Inhibitor with High in Vitro Anticancer Activity” (J Med Chem, 2016).

Experiment [1] is described as follows: Growth inhibition of human M14 cells at 250 nM after 24 hrs by cell titer 96 cell proliferation assay. Type of experiment: functional. Conditions: M14, 24 h, read-out: GI. In a few lines: (§1)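 M14 cells seeded at 8×10^4 cells/mL in 96-well plates and left to adhere overnight. They were treated with 62.5, 125 or 250 nM compound or with DMSO control for up to 72 h. Dye was added for 4 h, followed by solubilization/stop solution, and absorbance was read at 570 nm, zeroed on medium-only wells. Inhibition is given as % versus control. Triplicates in three experiments.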

Experiment [2] is described as follows: Growth inhibition of human M14 cells at 250 nM after 48 hrs by cell titer 96 cell proliferation assay. Type of experiment: functional. Particulars: M14, 48 h, read-out: GI. In a few lines:
as §1

A short description of experiment [3]: Growth inhibition of human M14 cells at 250 nM after 72 hrs by cell titer 96 cell proliferation assay. Type of experiment: functional. Particulars: M14, 72 h, read-out: GI. In a few lines: as §1
A short description of experiment [4]: Growth inhibition of human M14 cells at 250 nM after 24 hrs by trypan blue dye exclusion assay. Type of experiment: functional. Conditions: M14, 24 h, read-out: GI. The method in brief:
(§2)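 Cells seeded at 5×10^4 cells/mL and left to adhere overnight. They were then exposed to 7.8–250 nM compound or to DMSO vehicle, 3 wells per treatment, at 37°C in 5% CO2 for 24, 48 or 72 h. Trypsinized cells were counted by hemocytometer, and viability was scored by trypan blue exclusion. Read-out is viable cell number, mean ± SE of triplicate wells, from a representative experiment of at least three.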

Experiment [5] is described as follows: Growth inhibition of human H125 cells at 250 nM after 24 hrs by trypan blue dye exclusion assay. Type of experiment: functional. Particulars: NCI-H125, 24 h, read-out: GI. The method in brief:
as §2

The nature of experiment [6]: Growth inhibition of human HL60 cells at 250 nM after 24 hrs by trypan blue dye exclusion assay. Type of experiment: functional. Particulars: HL-60, 24 h, read-out: GI. In a few lines:
as §2

A short description of experiment [7]: Growth inhibition of human HT-29 cells at 250 nM after 24 hrs by trypan blue dye exclusion assay. Type of experiment: functional. Particulars: HT-29, 24 h, read-out: GI. In a few lines:
as §2

A short description of experiment [8]: Growth inhibition of human MCF7 cells at 250 nM after 24 hrs by trypan blue dye exclusion assay. Conditions: MCF7, 24 h, read-out: GI. Type of experiment: functional. The method in brief: as §2
Experiment [9] in a line: Growth inhibition of human SH-SY5Y cells at 250 nM after 24 hrs by trypan blue dye exclusion assay. Type of experiment: functional. Particulars: read-out: GI. The method in brief:
as §2

Experiment [10] deals with SH-SY5Y. The experiment is described as follows: Induction of apoptosis in human SH-SY5Y cells assessed as increase in caspase 3/7 activation at 7.8 to 15.6 nM after 24 hrs by caspase-glo 3/7 luminescence assay. Type of experiment: functional, cell-based. In a few lines:
(§3)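 SH-SY5Y cells seeded at 5×10^4 cells/mL and left to adhere overnight, then exposed to 7.8–31.2 nM for 24 h. Caspase-Glo 3/7 reagent, in a volume equal to the medium, was added for 1 h at 37°C. Luminescence from the cleaved aminoluciferin substrate was read and expressed relative to untreated control set at 1.0. DMSO-treated cells served as negative control. Triplicate wells.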

Experiment [11] deals with SH-SY5Y. The experiment is described as follows: Induction of apoptosis in human SH-SY5Y cells assessed as increase in caspase 3/7 activation at 31.2 nM after 24 hrs by caspase-glo 3/7 luminescence assay relative to control. Type of experiment: functional. In a few lines:
as §3

In experiment [12] the target is T1, Telomerase reverse transcriptase (Homo sapiens, UniProt O14746). Put plainly: Inhibition of telomerase activity in human MCF7 cells using biotin-labeled TeloTAGGG as primer at 31.2 nM preincubated for 48 hrs followed by primer addition measured after 30 mins by PCR-ELISA. Type of experiment: cell-based. In a few lines: (§4)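 Cells treated 48 h with 31.2–250 nM, then washed, lysed, and the supernatants stored at −80°C. Extracts were incubated 30 min with biotin-labeled primer for telomeric repeat extension. Products plus internal standard were PCR-amplified, hybridized to digoxigenin probes, captured on streptavidin plates, detected with peroxidase antibody, and read at 450 nm. Heat-inactivated extract (95°C, 10 min) served as negative control. Inhibition is % of untreated means; triplicate.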
On the technique in general: ELISA stands for enzyme-linked immunosorbent assay.

Experiment [13] concerns the target T1, Telomerase reverse transcriptase. Put plainly: Inhibition of telomerase activity in human M14 cells using biotin-labeled TeloTAGGG as primer at 31.2 nM preincubated for 48 hrs followed by primer addition measured after 30 mins by PCR-ELISA. Type of experiment: cell-based. In a few lines:
as §4

Experiment [14] shares this target. The experiment is described as follows: Inhibition of telomerase activity in human H125 cells using biotin-labeled TeloTAGGG as primer at 31.2 nM preincubated for 48 hrs followed by primer addition measured after 30 mins by PCR-ELISA. Type of experiment: cell-based. In a few lines: as §4
Experiment [15] has the same target. Put plainly: Inhibition of telomerase activity in human HT-29 cells using biotin-labeled TeloTAGGG as primer at 31.2 nM preincubated for 48 hrs followed by primer addition measured after 30 mins by PCR-ELISA. Type of experiment: cell-based. The method in brief:
as §4

For experiment [16] the target is unchanged. Put plainly: Inhibition of telomerase activity in human MCF7 cells using biotin-labeled TeloTAGGG as primer at 62.5 nM preincubated for 48 hrs followed by primer addition measured after 30 mins by PCR-ELISA. Type of experiment: cell-based. In a few lines: as §4
For experiment [17] the target is unchanged. Put plainly: Inhibition of telomerase activity in human M14 cells using biotin-labeled TeloTAGGG as primer at 62.5 nM preincubated for 48 hrs followed by primer addition measured after 30 mins by PCR-ELISA. Type of experiment: cell-based. The method in brief: as §4
Experiment [18] has the same target. The experiment is described as follows: Inhibition of telomerase activity in human H125 cells using biotin-labeled TeloTAGGG as primer at 62.5 nM preincubated for 48 hrs followed by primer addition measured after 30 mins by PCR-ELISA. Type of experiment: cell-based. The method in brief: as §4
Experiment [19] shares this target. Put plainly: Inhibition of telomerase activity in human HT-29 cells using biotin-labeled TeloTAGGG as primer at 62.5 nM preincubated for 48 hrs followed by primer addition measured after 30 mins by PCR-ELISA. Type of experiment: cell-based. The method in brief:
as §4

For experiment [20] the target is unchanged. The experiment is described as follows: Inhibition of telomerase activity in human MCF7 cells using biotin-labeled TeloTAGGG as primer at 125 nM preincubated for 48 hrs followed by primer addition measured after 30 mins by PCR-ELISA. Type of experiment: cell-based. In a few lines: as §4
Experiment [21] shares this target. The experiment is described as follows: Inhibition of telomerase activity in human M14 cells using biotin-labeled TeloTAGGG as primer at 125 nM preincubated for 48 hrs followed by primer addition measured after 30 mins by PCR-ELISA. Type of experiment: cell-based. The method in brief:
as §4

For experiment [22] the target is unchanged. Put plainly: Inhibition of telomerase activity in human H125 cells using biotin-labeled TeloTAGGG as primer at 125 nM preincubated for 48 hrs followed by primer addition measured after 30 mins by PCR-ELISA. Type of experiment: cell-based. In a few lines:
as §4

Experiment [23] has the same target. Put plainly: Inhibition of telomerase activity in human HT-29 cells using biotin-labeled TeloTAGGG as primer at 125 nM preincubated for 48 hrs followed by primer addition measured after 30 mins by PCR-ELISA. Type of experiment: cell-based. In a few lines:
as §4

Experiment [24] shares this target. The experiment is described as follows: Inhibition of telomerase activity in human MCF7 cells using biotin-labeled TeloTAGGG as primer at 250 nM preincubated for 48 hrs followed by primer addition measured after 30 mins by PCR-ELISA. Type of experiment: cell-based. The method in brief: as §4
For experiment [25] the target is unchanged. Put plainly: Inhibition of telomerase activity in human M14 cells using biotin-labeled TeloTAGGG as primer at 250 nM preincubated for 48 hrs followed by primer addition measured after 30 mins by PCR-ELISA. Type of experiment: cell-based. The method in brief:
as §4

Experiment [26] shares this target. Put plainly: Inhibition of telomerase activity in human H125 cells using biotin-labeled TeloTAGGG as primer at 250 nM preincubated for 48 hrs followed by primer addition measured after 30 mins by PCR-ELISA. Type of experiment: cell-based. In a few lines: as §4
Experiment [27] shares this target. Put plainly: Inhibition of telomerase activity in human HT-29 cells using biotin-labeled TeloTAGGG as primer at 250 nM preincubated for 48 hrs followed by primer addition measured after 30 mins by PCR-ELISA. Type of experiment: cell-based. The method in brief:
as §4

For experiment [28] the target is unchanged. Put plainly: Inhibition of telomerase activity in human MCF7 cells using biotin-labeled TeloTAGGG as primer preincubated for 48 hrs followed by primer addition measured after 30 mins by PCR-ELISA. Type of experiment: cell-based. In a few lines:
as §4

The target is the same in experiment [29]. Put plainly: Inhibition of telomerase activity in human M14 cells using biotin-labeled TeloTAGGG as primer preincubated for 48 hrs followed by primer addition measured after 30 mins by PCR-ELISA. Type of experiment: cell-based. The method in brief: as §4
Experiment [30] shares this target. The experiment is described as follows: Inhibition of telomerase activity in human H125 cells using biotin-labeled TeloTAGGG as primer preincubated for 48 hrs followed by primer addition measured after 30 mins by PCR-ELISA. Type of experiment: cell-based. In a few lines: as §4
Experiment [31] shares this target. Put plainly: Inhibition of telomerase activity in human HT-29 cells using biotin-labeled TeloTAGGG as primer preincubated for 48 hrs followed by primer addition measured after 30 mins by PCR-ELISA. Type of experiment: cell-based. The method in brief: as §4

The source made the active and inactive calls. The calls are words filed in the database; no cut-off is given here.

T1 sequence (O14746 whole entry): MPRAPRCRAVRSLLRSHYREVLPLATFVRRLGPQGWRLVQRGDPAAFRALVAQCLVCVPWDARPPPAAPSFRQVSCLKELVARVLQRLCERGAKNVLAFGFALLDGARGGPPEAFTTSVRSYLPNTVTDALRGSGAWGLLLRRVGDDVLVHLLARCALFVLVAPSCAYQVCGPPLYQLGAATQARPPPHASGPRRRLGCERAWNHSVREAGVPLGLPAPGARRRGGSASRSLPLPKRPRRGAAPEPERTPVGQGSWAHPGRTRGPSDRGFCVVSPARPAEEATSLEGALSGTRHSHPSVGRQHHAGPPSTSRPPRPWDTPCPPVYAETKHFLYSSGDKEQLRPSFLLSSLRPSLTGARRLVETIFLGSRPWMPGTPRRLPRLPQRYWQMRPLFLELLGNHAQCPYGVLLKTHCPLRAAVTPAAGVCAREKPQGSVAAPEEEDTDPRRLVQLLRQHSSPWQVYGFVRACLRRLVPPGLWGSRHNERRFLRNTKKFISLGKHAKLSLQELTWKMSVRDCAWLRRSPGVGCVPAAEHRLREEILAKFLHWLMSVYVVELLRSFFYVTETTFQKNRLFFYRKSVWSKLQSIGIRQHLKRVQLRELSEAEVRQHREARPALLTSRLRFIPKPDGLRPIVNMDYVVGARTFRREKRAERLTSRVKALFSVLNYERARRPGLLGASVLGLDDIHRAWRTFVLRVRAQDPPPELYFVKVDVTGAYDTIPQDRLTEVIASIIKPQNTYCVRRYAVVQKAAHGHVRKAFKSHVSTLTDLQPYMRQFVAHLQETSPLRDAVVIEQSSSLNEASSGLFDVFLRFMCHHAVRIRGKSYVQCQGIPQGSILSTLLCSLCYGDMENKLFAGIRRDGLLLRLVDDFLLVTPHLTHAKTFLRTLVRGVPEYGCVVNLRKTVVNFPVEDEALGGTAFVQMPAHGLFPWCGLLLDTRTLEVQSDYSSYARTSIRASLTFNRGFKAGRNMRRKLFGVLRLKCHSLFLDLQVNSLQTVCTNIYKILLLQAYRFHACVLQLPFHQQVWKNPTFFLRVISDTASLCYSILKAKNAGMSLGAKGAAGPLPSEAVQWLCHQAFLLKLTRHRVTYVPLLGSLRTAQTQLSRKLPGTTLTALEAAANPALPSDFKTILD

Take `C[C@@H]1CCC[C@@]2(O[C@H](O)C=CC2=O)O1`: the inhibition of growth at 0.25 µM was 36.7% in experiment [1], 58.1% in experiment [2] and 63.7% in [3].

On to `C[C@H]1CCC[C@]2(O[C@@H](O)C=CC2=O)O1`, for which the inhibition of growth at 0.25 µM in [1] amounted to 40.4%; in experiment [2], 64.4%; in experiment [3], 66.6%.

For the compound `CC1CCCC2(OC(O)C=CC2=O)O1` (mixture of isomers), the inhibition of growth at 0.25 µM in experiment [4], in [5], in experiment [6], in [7], in experiment [8] and in experiment [9] was over 90% in each case. The inhibition of growth at 0.25 µM in [1] is 36.8%; in [2], 56.1%; in experiment [3], 61.4%. For the same compound, the outcome in the experiment on SH-SY5Y [10] was Active. The “fold change (FC)” value in the experiment with SH-SY5Y [11] came to 8.2. In addition, the inhibition in experiment [12] was 0%; in experiment [13] it was 62%; in [14], 13.6%; in [15], 24%; in [16], 37.5%; in experiment [17] it was 63%. In addition, the inhibition is 48.7% in experiment [18]; 53.5% in [19]; 67.9% in experiment [20]; 74% in experiment [21]; 67.6% in experiment [22]; 69% in experiment [23]. Further, the inhibition in [24] was 78.6%; in experiment [25], 82.6%; in [26] it was 75.7%; in [27], 73.4%; in experiment [28], “Dose-dependent effect”; in experiment [29], “Dose-dependent effect”. Besides, the inhibition result in [30] and in [31] was “Dose-dependent effect” in each case. The IC50 in experiment [28], in [29], in [30] and in [31] was 12.6 to 85.2 nM throughout.

The inhibition is the change of the read-out against control, counted positive when it falls. One may read the IC50 as the point on the concentration scale where inhibition reaches its midpoint. A lower IC50 goes with greater potency.
